Bioassay records deposited in PubChem by Broad Institute.
Wnt act = Wnt/beta-catenin pathway activators, primary screen, cell-based, plate reader, single point. Wnt/beta-catenin reporter cell assay, activator. activation, % at 9.35 µM. 300,000 compounds, 1.2% hits; in the data active means activation above about 30%, passing the limit was not always enough; inconclusive means no clear call, values can overlap the other calls;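 further: 0% = neutral control wells and 100% = positive control wells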
ERAP1 HTS inh = human ERAP1 aminopeptidase inhibitors, primary screen, biochemical, single point, plate reader | inhibition, % at 10.7 µM | recombinant ERAP1, Leu-AMC fluorescence, 60 min | Endoplasmic reticulum aminopeptidase 1 (Homo sapiens), Q9NZ08 | AID 652197, 2013 | 340,000 compounds, 0.15% hits;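 active means mean replicate inhibition of at least 30%, or all replicates individually reaching that 30% level; inactive means mean below 30% and not every replicate reaching it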;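 further: 0% = neutral control wells and 100% = L-leucinethiol positive control wells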
Target sequence (Q9NZ08 whole entry, looked up): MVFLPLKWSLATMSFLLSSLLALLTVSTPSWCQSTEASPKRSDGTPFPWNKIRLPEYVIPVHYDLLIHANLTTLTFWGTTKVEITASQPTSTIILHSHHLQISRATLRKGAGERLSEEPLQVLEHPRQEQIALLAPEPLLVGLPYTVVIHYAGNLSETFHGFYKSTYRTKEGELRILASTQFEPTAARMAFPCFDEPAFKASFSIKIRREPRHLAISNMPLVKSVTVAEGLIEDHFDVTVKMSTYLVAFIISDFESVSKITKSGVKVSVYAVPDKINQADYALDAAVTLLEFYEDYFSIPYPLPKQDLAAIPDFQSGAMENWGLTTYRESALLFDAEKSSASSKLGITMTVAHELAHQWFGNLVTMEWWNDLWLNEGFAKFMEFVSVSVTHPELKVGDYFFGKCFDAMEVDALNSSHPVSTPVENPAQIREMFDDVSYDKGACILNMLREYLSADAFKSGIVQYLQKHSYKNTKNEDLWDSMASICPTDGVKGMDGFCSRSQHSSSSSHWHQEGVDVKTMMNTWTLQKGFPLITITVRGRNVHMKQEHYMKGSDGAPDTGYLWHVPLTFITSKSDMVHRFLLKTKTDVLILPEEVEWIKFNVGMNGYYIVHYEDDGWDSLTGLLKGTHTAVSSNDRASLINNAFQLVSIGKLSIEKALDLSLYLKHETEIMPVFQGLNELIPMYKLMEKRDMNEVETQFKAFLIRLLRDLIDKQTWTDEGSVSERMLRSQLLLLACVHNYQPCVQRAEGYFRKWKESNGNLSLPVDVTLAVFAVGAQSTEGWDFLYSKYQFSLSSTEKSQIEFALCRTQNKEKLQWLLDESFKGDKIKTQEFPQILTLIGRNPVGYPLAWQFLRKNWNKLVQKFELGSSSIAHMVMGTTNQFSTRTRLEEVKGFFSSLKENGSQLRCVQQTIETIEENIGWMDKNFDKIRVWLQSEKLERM
Env fusion inh = inhibitors of HIV-1 Env-driven cell-cell fusion, primary screen, HeLa-JRFL effector, CEM21 target cells, luciferase. inhibition, % at 12.3 µM. 360,000 compounds, 1.1% hits. AID 651610, 2012;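 active means mean replicate inhibition score of at least 50 and every replicate individually at or above 50; inconclusive means only one of the two criteria met; inactive means mean below 50 and not all replicates reaching 50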;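 further: 0% = plate neutral controls and 100% = maraviroc near 300 nM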
MITF act = activators of MITF-driven TRPM1 promoter reporter, primary screen, cell-based, SK-MEL-5, luciferase, single point; SK-MEL-5 TRPM1-promoter luciferase, 24 h; % of positive control, neutral wells = 0; activation, % at 12.5 µM; 300,000 compounds, 0.75% hits; AID 588334, 2011;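 active means mean activation of at least 80% with every replicate also reaching 80%; inconclusive means mean reaches 80% but some replicate falls short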;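 further: 0% = neutral control wells and 100% = parthenolide positive control wells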
Cneo AK release = Cryptococcus neoformans cell lysis inducers, primary screen, AK release luminescence, single concentration. C. neoformans lysis, adenylate kinase release luminescence, 4 h; normalised: neutral wells 0, clomiphene wells 100. lysis activity, % at 15 µM. 360,000 compounds, 0.2% hits;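 active means mean lysis activity across replicates of at least 80%, whatever share of replicates individually reach that level; inactive means mean lysis activity below 80%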
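Material: C. neoformans cells; Schedule: 4 h static compound exposure, 37 °C, read 1 h post-reagent; Measured by: adenylate kinase release luminescence; Read-out: signal increase indicating cell lysis; Controls: Clomiphene as positive lysis control.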
esBAF inh = Bmi1 luciferase reporter increase in mESCs, primary screen, esBAF inhibitor project, mouse ES cells, Bmi1 luciferase knock-in, single point; 24 h; 100% = twice the neutral-well signal; 350,000 compounds, 2% hits; reporter increase, % at 12.5 µM; in the data active means activation above about 40%; inconclusive means no clear call, values can overlap the other calls;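 further: 0% = median of the plate's neutral control wells and 100% = double that signal; a rise in the Bmi1 reporter signal indicates esBAF inhibition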
Numbers without * were called inactive; ? = inconclusive; . = no result shown; [ ] = dose if it differs, or a comment. Most compounds without a hit are left out; they make up all but 3.5% or so of the library.

SMILES | Wnt act | ERAP1 HTS inh | Env fusion inh | MITF act | Cneo AK release | esBAF inh
O=C(CSc1nc(-c2ccccc2)cc(C(F)(F)F)n1)NCc1cccs1 | -8 | . | . | 16 | . | .
COc1ccc(CCC(=O)N/N=C/c2ccc3c(c2)OCO3)cc1 | 2 | -2 | 1 | 18 | . | 56*
COc1ccc(Cn2c(-c3ccco3)nc3oc4ccccc4c(=O)c3c2=O)cc1 | 7 | . | -67 | . | 0 | 68*
CN(C)P(=O)(Nc1cccc2ccccc12)Nc1cccc2ccccc12 | -11 | 2 | 12 | . | 1 | 3
c1ccc(C[n+]2c(-c3ccccc3)csc2Nc2ccccc2)cc1 | 1 | -2 | . | 4 | 3 | .
O=C(CN1C(=O)CCC1=O)Nc1nc(-c2ccc3ccccc3c2)cs1 | 44* | 1 | -10 | 67 | . | .
O=C(N/N=C/c1ccc(Br)cc1)c1ccc(Br)o1 | 56* | . | -91 | 103* | . | .
Cc1ccc(S(=O)(=O)N2CCCCC2)cc1C(=O)NCCC1=CCCCC1 | -1 | -7 | 73* | -4 | . | .
Cc1cccc(NC(=O)COc2ccc3c(c2)CCC3)n1 | 2 | -1 | -19 | 101* | . | 10
CC1CCc2c(C(=O)Nc3nccs3)csc2C1 (centres undefined) | 21 | . | -95 | 75 | 12 | 58*
Cc1ccc(NC(=O)CN(C)CC(=O)NC2CCCc3ccccc32)cc1 (centres undefined) | 40* | -2 | 20 | 3 | . | 0
O=C(CSc1ccc(-c2cccc([N+](=O)[O-])c2)nn1)N1CCCC1 | -1 | 1 | 0 | 6 | . | .
C[C@@H]1CN([C@@H](C)CO)S(=O)(=O)c2ccc(-c3ccc(F)cc3)cc2O[C@@H]1CN(C)C(=O)C1CCCCC1 | . | 0 | 16[16.7 µM] | . | 2 | 0
CCN(CC)S(=O)(=O)c1ccc(NC(=O)Nc2cccc(C(F)(F)F)c2)cc1 | . | . | 96* | . | -5 | -30
CCC(=O)Nc1cccc(NC(=S)NC(=O)c2ccc(Cl)cc2Cl)c1 | . | . | -2 | 48 | . | .
O=C(C[C@@H]1C=C[C@H](NS(=O)(=O)c2ccccc2)[C@H](CO)O1)N1CCN(c2ccccc2)CC1 | . | -5 | . | . | . | .
CO[C@@H]1CN(C)C(=O)c2ccc(NS(=O)(=O)c3cn(C)cn3)cc2OC[C@@H](C)N(Cc2cccc(C(F)(F)F)c2)C[C@H]1C | . | 1 | 9[16.7 µM] | . | -1 | 4
Cc1ccc(O)c(NC(=O)c2noc3c2CCCCC3)c1 | 27 | 11 | -25 | 25 | -5 | 51*
c1ccc2nc3c(nc2c1)OCC1CCCCN31 (centres undefined) | 22 | -29 | -23 | 55 | -4 | 48*
c1cncc(-c2csc(-c3cccnc3)n2)c1 | 2 | 1 | -10 | 25 | 1 | 36
Clc1nc2ccccc2cc1-c1nnn(-c2ccccc2Br)n1 | 30 | 1 | -69 | 47 | -1 | 41*
CCN(CC)C(=O)c1ccc(S(=O)(=O)N2CCC(c3nc4ccccc4s3)CC2)cc1 | . | . | . | -37 | 7 | -11
CC(=O)Nc1ccc(NC(=O)CN(c2cccc(C)c2)S(C)(=O)=O)cc1 | . | . | -30 | -4 | 3 | -2
C[C@@H]1CN([C@H](C)CO)C(=O)c2cc(C3=CCCCC3)cnc2O[C@H]1CN(C)C(=O)Cc1cccnc1 | . | 6 | -51[16.7 µM] | . | 104* | -13
CCCC(=O)Nc1ccc2c(c1)OC[C@@H](C)N(C(=O)c1ccncc1)C[C@H](C)[C@@H](OC)CN(C)C2=O | . | -2 | 13[16.7 µM] | . | 1 | -4
SMILES | Wnt act | ERAP1 HTS inh | Env fusion inh | MITF act | Cneo AK release | esBAF inh
O=C(N/N=C/c1ccc(OCc2ccccc2)cc1)c1cccs1 | . | . | -34 | 55 | -2 | 48*
O=C(CSc1nc2ccccc2c(=O)[nH]1)Nc1ccc(Br)cc1 | 0 | 0 | 13 | -3 | 2 | 3
CC(C)c1ccc(/C=C/C2=NNC(=O)CC2)cc1 | 17 | 6 | 37 | -5 | . | .
CCCc1ccc2oc(C(=O)N(C)Cc3nccs3)c(C)c2c1 | 13 | 3 | -57 | 41 | -11 | 52*
c1ccc2oc(-c3[nH]ncc3CN3CCSCC3)cc2c1 | -1 | -1 | 37 | -12 | . | .
CN1C(=O)C2(N=c3ccccc3=N2)c2ccccc21 | 1 | . | . | -29 | . | 41*
COC(=O)c1c(C)[nH]c(C(=O)C(C)OC(=O)C2CC(=O)N(CCc3ccccc3)C2)c1C (centres undefined) | 50* | -2 | 19 | -7 | 0 | -5
Cc1ccc2c(c1)c1c(n2C)C(C(N)=O)CCC1 (centres undefined) | 4 | . | -13 | -2 | -2 | -1
Cc1ccc(C)c(NC(=O)c2cnn(-c3ccccc3)c2C)c1 | 9 | 1 | 0 | . | -1 | 27
C[C@H](CO)N1C[C@H](C)[C@H](CN(C)Cc2cccc(F)c2)OCc2ccccc2-c2ccccc2C1=O | . | . | 75*[16.7 µM] | . | . | -4
CCC(C)NC(=O)Cc1c(C)c2cc3c(cc2oc1=O)OC(C)(C)CC3 (centres undefined) | 13 | -1 | -8 | 63 | 0 | 67*
C/C(=N\NC(=O)c1cccc(C)c1O)c1ccc(NC(=O)Cc2ccccc2)cc1 | 13 | 0 | -232 | 92* | -2 | .
c1csc(-c2nc3ccccc3[nH]2)c1 | . | . | . | 33 | -1 | 46*
Cc1ccccc1C(=O)N=c1sccn1C | . | . | . | 6 | -2 | .
Cc1ccc(S(=O)(=O)N[C@@H]2C=C[C@H](CC(=O)N3CCN(c4ccccc4)CC3)O[C@H]2CO)cc1 | . | -2 | 20[16.7 µM] | . | -1 | -6
COCCn1nnnc1CN(CCc1ccccc1)Cc1cc2cc(OC)ccc2[nH]c1=O | . | . | 77* | 3 | . | 0
Cc1cccnc1NC(=S)Nc1ccc(Br)cc1Cl | 11 | 0 | -95 | 58 | 14 | 55*
O=S1(=O)CC(O)C(O)CS1 (centres undefined) | . | 65* | 6 | . | . | .
O=C(C[C@@H]1CC[C@@H](NC(=O)c2ccncc2)[C@H](CO)O1)NCC1CCCCC1 | . | 0 | 4[16.7 µM] | . | -2 | 0
O=C(Nc1nc2ccccc2[nH]1)c1ccccc1 | . | . | . | -8 | . | .
